# FGF22 binding: FGF22 (human) thermal shift binding. hit rate 1.5% among 340,000. recombinant FGF22 thermal shift, SYPRO orange fluorescence; percent of sucrose octasulfate shift, DMSO zero. activity (Tm shift, normalised), % at 9.99 µM. Q9HCT0;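 active = mean Tm shift, scaled 0 neutral to 100 positive control, at about 1.3% or above, every replicate too, limit read from the data; inconclusive = no clear call, values can overlap the other calls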
# Target sequence (Q9HCT0 whole entry, looked up): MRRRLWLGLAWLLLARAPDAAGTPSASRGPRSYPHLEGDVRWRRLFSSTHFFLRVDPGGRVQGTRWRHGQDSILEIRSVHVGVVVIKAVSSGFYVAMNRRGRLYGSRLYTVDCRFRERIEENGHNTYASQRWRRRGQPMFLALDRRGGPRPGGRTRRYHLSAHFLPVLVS
# PDI turbidity: inhibitors of human protein disulfide isomerase | P07237 | PDI insulin aggregation turbidity, A650, 90 min | inhibition, % at 10 µM | hit rate 0.052% among 350,000;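 active = mean inhibition across replicates of 30% or more, whatever share of single replicates reach that level; inconclusive = mean inhibition below 30% while every single replicate reaches 30%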
# ERp5 inh: blocks human ERp5 reductase activity on insulin; ERp5 insulin aggregation, absorbance 650 nm, 90 min; Q15084; hit rate 0.05% among 350,000; AID 651711; inhibition, % at 9.99 µM;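 active = mean replicate inhibition above about 25%, with every replicate also reaching it, limit read from the data, passing the limit was not always enough; inconclusive = only one of those two criteria met; inactive = neither criterion met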
# Target sequence (Q15084 whole entry, looked up): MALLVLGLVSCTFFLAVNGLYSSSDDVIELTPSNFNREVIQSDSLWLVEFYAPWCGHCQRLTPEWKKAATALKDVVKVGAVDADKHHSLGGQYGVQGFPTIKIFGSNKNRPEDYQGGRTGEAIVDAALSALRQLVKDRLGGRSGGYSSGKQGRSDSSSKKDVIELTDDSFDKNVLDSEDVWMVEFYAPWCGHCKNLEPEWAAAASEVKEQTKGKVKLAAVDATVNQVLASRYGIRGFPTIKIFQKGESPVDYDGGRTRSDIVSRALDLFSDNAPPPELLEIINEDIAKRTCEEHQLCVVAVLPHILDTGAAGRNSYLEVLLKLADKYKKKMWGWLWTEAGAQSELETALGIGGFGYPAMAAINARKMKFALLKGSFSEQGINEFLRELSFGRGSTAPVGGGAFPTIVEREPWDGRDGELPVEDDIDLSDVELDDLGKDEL
# FN deposition inh: fibronectin deposition inhibition; AH1F fibroblasts, Alexa488-fibronectin deposition fluorescence, overnight; inhibition, % at 12.6 µM; hit rate 0.086% among 350,000;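 active = mean inhibition across replicates of 30% or more, regardless of how many single replicates reach that level; inconclusive = mean under 30% yet at least half of replicates reach 30%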;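 note: positive control wells lacked labelled fibronectin entirely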
#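 test system = AH1F fibroblasts assembling fluorescent fibronectin matrix | quantity = 10000 AH1F cells per well | buffer or medium = DMEM plus 2% serum, read in PBS | doses = single dose, pinned | incubation = 1 h cell attachment, overnight exposure to compound and label | detection = fluorescence at 485 nm excitation, 525 nm emission | read-out basis = inhibition from reduced deposited-fibronectin fluorescence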
# ARNT-TACC3 inh: disrupts binding between human ARNT and TACC3; Q9Y6A5; AlphaScreen His-ARNT PAS-B/GST-TACC3 binding, luminescence; TACC3 fragment carries E629A point mutation; inhibition, % at 9.99 µM; hit rate 0.66% among 390,000; AID 623870;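 active = mean inhibition of replicates at least 50% and at least half of replicates each reaching 50%; inconclusive = half or more replicates reach 50% but mean below 50%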;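 note: 0% = complete ARNT plus TACC3 wells and 100% = ARNT alone without TACC3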
# MLL AF4-AF9 inh: blocks AF4 peptide binding to human AF9. inhibition, % at 10 µM. hit rate 0.47% among 350,000. P42568. AlphaScreen, biotin-AF4 peptide binding to FLAG-AF9;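 active = every replicate reaching a set inhibition limit, whatever the replicate mean, cut at about 25% in these data; inconclusive = mean inhibition reaches that limit but some replicates miss it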;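 note: 0% = plate neutral control median and 100% = total signal loss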
# The depositor's hits bear a star; u = inconclusive; x = not tested or not shown. The list is not random: actives were taken first. Their share in the collection is about 2.1%.
SMILES,FGF22 binding,PDI turbidity,ERp5 inh,FN deposition inh,ARNT-TACC3 inh,MLL AF4-AF9 inh
CCOc1cccc(-c2c(C(=O)N/N=C(\C)c3ccccn3)nnn2-c2nonc2N)c1,-0.1,-0.3,1.8,5.2,91.8*,-13.4
CCN(c1ccccc1)c1ncnc2c1cnn2-c1ccccc1,-0.1,-9.9,-3.2,1.1,-9.1,28.3*
O=C(N[C@H]1CC[C@@H](CCNS(=O)(=O)Cc2ccccc2)O[C@H]1CO)c1cnccn1,0.1,x,5.2,-19.6,5.1,-18.0
CCOC(=O)c1ccc(NC(=O)c2ccc(NC(=O)c3ccccc3)cc2)cc1,x,-13.6,x,10.7,-5.3,x
COc1ccc(C(=O)Nc2ccccn2)cc1S(=O)(=O)N1CCOCC1,0.1,2.5,2.2,-5.7,0.8,1.9
O=C(C[C@H]1CC[C@@H]2[C@H](COC[C@H](O)CN2Cc2cc(F)ccc2F)O1)NCc1ccc(Cl)cc1,0.1,x,1.4,-6.7,-0.5,3.5
CCCN(C)C[C@H]1Oc2cc(C#CCC3CCCC3)ccc2S(=O)(=O)N([C@H](C)CO)C[C@H]1C,x,x,x,13.9,x,x
O=C(O)c1c(C(=O)N2N=C3/C(=C/c4ccccc4)CCCC3C2c2ccccc2)cccc1[N+](=O)[O-] (centres undefined),-0.9,-2.3,0.0,-6.6,1.9,-7.8
CCOC(=O)c1ccc(NC(=O)C2CC(=O)N=C(N)S2)cc1 (centres undefined),43.3*,-1.2,-5.2,0.3,1.6,-0.5
O=c1cccc2n1Cc1cc3ccccc3nc1-2,43.7*,-9.3,-5.1,2.3,-5.9,-3.5
COc1ccc(NC(=O)N(C)C[C@@H]2Oc3ccc(NC(=O)Nc4ccccc4)cc3C(=O)N([C@@H](C)CO)C[C@H]2C)cc1,0.0,x,-4.0,x,-11.8,-0.5
Cc1ccc(S(=O)(=O)C=CS(=O)(=O)c2ccc(C)cc2)cc1,-0.1,3.7,31.5*,15.9,x,5.3
O=C(C1=C[C@@H](c2ccc3c(c2)OCO3)C[C@@H](OCc2ccc(CO)cc2)O1)N1CCCCCCC1,0.2,x,1.4,x,x,-1.9
C[C@@H](CN1C2=NC[C@H](Cc3ccc(O)cc3)N2C[C@H]1Cc1ccc(O)cc1)NC(=O)CCC1CCCCC1,0.0,47.4*,-1.4,1.6,-8.5,17.2
Cc1cc(NC(=O)Nc2ccccc2F)ccc1Br,0.3,-14.8,0.5,39.4*,x,-3.5
CC(C)CN1CCN(Cc2cccn2-c2cccnc2)CC1CCO (centres undefined),43.0*,-3.1,0.1,9.8,-4.0,0.2
COCC(=O)Nc1ccc2c(c1)C(=O)N(C)C[C@H](OC)[C@@H](C)CN(Cc1ccncc1)[C@@H](C)CO2,-0.3,x,0.6,-7.4,-6.6,-1.1
O=C(C[C@H]1CC[C@H]2[C@@H](COC[C@H](O)CN2S(=O)(=O)c2ccc(F)cc2)O1)NCC1CCCCC1,0.0,x,-3.7,-11.3,3.3,28.4*
O=C(Nc1nnc2n1CCS2)c1ccco1,-0.1,-2.0,7.8,5.8,45.3*,3.8
C[C@@H]1CN([C@H](C)CO)C(=O)Cc2cc(NC(=O)c3ccncc3)ccc2O[C@H]1CN(C)S(=O)(=O)c1cn(C)cn1,0.1,x,76.6*,x,-7.7,-2.3
CCOc1cccc(-c2c(C(=O)N/N=C/c3ccco3)nnn2-c2nonc2N)c1,x,3.2,x,x,5.1,x
CC(OC(=O)C1=Cc2ccccc2OC1)C(=O)NCC1CCCO1 (centres undefined),1.9*,-1.4,10.4,1.0,5.1,-0.2
C[C@@H]1CN([C@@H](C)CO)C(=O)c2cc(N(C)C)ccc2O[C@H]1CN(C)Cc1ccc(Cl)c(Cl)c1,0.1,x,0.5,-12.8,3.2,10.9
COc1cc(O)c(C(CC(=O)N2CCN(c3ccccc3)CC2)c2ccc(N(C)C)cc2)c(OC)c1 (centres undefined),-0.5,-3.8,-1.3,16.6,6.0,27.5*
O=C(/C(=C(\[O-])c1ccccc1)[n+]1ccc2ccccc2c1)c1ccc(Cl)cc1,x,3.9,x,-1.5,-39.6,x
SMILES,FGF22 binding,PDI turbidity,ERp5 inh,FN deposition inh,ARNT-TACC3 inh,MLL AF4-AF9 inh
COc1ccc(NC(=O)Cn2nnc(C(=O)Nc3ccccc3C)c2N)cc1,43.5*,0.8,7.6,-35.0,-8.6,-1.4
O=C(CSc1nc2[nH]ncc2c(=O)[nH]1)Nc1ccc(OC(F)(F)F)cc1,13.9*,-9.1,-3.1,-9.5,0.0,-6.6
CCCNC(=O)C[C@@H]1C[C@H]2c3cc(NC(=O)Nc4ccccc4F)ccc3O[C@H]2[C@@H](CO)O1,0.2,x,-4.5,-23.9,-2.6,-11.3
O=c1cc[nH]c2c(Cl)cccc12,-0.3,4.3,8.2,0.9,-3.0,-2.2
C[C@H]1CN([C@@H](C)CO)S(=O)(=O)c2ccc(-c3cccnc3)cc2O[C@@H]1CN(C)Cc1ccccn1,0.0,x,3.4,-6.6,-1.2,4.5
Cc1noc(C)c1NC(=O)Nc1ccc2c(c1)C(=O)N([C@H](C)CO)C[C@@H](C)[C@H](CN(C)Cc1ccc(Cl)c(Cl)c1)O2,0.5,x,4.1,x,1.3,-9.4
O=C(COC(=O)CNC(=O)c1ccccc1F)Nc1cccnc1Cl,43.2*,-4.0,-0.4,1.8,-4.9,-2.7
COc1ccc(C2CC(=O)N(CC(=O)NCC3CCCO3)c3ccccc3S2)cc1OC (centres undefined),0.3,-4.7,-2.0,-1.0,1.4,-0.3
CSc1ncccc1C(=O)Nc1nc2ccc(Oc3ccccc3)cc2s1,43.3*,-5.1,12.5,0.6,2.4,0.1
c1ccc([C@H]2CN3C(=N2)Sc2ccccc23)cc1,45.2*,0.1,2.2,9.1,-56.2,-26.6
COC(=O)CSc1ccc2nnc(-c3ccc(OC)c(OC)c3)n2n1,-0.1,8.2,-5.1,-0.2,-0.7,32.5*
Fc1ccc(C(CCNCc2ccccn2)c2ccc(Cl)cc2)cc1 (centres undefined),x,0.6,x,x,47.5*,x
CC(C)NC(=O)N(C)C[C@@H]1Oc2ccc(N(S(C)(=O)=O)S(C)(=O)=O)cc2C(=O)N(C)C[C@@H]1C,x,x,x,-2.4,x,x
COC(C(=O)NCc1ccc(C)cc1)c1ccccc1 (centres undefined),43.2*,16.4,-3.6,1.7,4.2,-1.3
CCN1CCN(C(=O)c2cc(S(=O)(=O)Nc3ccc(S(C)(=O)=O)cc3)ccc2Cl)CC1,0.0,-1.8,1.9,-8.0,-11.2,-0.2
CC(C)[C@H](CN(N=O)[C@@H](Cc1ccccc1)CN(C)N=O)N(CCc1ccccc1)N=O,-0.3,-1.8,1.8,-1.9,-9.1,2.8
CN(CC(=O)NC1CCN(Cc2ccccc2)CC1)S(=O)(=O)c1ccc2c(c1)c(=O)n(C)c(=O)n2C,43.2*,7.0,-0.2,12.6,-0.3,-1.4
Cc1cccc(C)c1NC(=S)Nc1ccc(Cl)c(Cl)c1,43.4*,-0.3,-2.3,-9.3,2.2,-0.2
CCC(=O)Nc1ccc2c(c1)C(=O)N(C)C[C@H](OC)[C@@H](C)CN(Cc1ccccn1)[C@@H](C)CO2,0.0,x,8.7,8.7,-8.8,-1.2
Oc1ccc2c(c1)OCC1(O)Cc3cc(O)c(O)cc3C21 (centres undefined),-0.1,x,4.0,x,0.5,25.9*
Cc1c(CCC(=O)N[C@@H](CC(C)C)C(=O)O)c(=O)oc2cc3oc4c(c3cc12)CCCC4,-0.6,37.6*,-0.9,2.8,29.0,-1.5
O=C(CCN1CCCCC1)NCC[C@H]1CC[C@@H](NC(=O)Cc2cccnc2)[C@@H](CO)O1,0.1,x,0.0,0.2,x,0.1
